About 560 (0.25%) of roughly 220,000 compounds were called active.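 The calls were made as follows: active = inhibition at or above 40%; inactive = inhibition below 40%.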 For the sample, actives were picked, then their nearest neighbours and some compounds at random.
biological target: Prothrombin (Homo sapiens) (UniProt P00734); assay: human alpha-thrombin inhibitors, primary screen, counter-screen for coagulation protease inhibitor project, biochemical, 1536-well, fluorogenic AMC substrate (AID 1046); conditions: Boc-VPR-AMC fluorogenic substrate cleavage, at 5 µM, active compounds read high;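 also: 0% = enzyme with no compound and 100% = wells without enzyme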
Method in brief: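 Material: human alpha-thrombin protein; Also added: Boc-VPR-AMC substrate, 15 µM final; Timing: enzyme reaction carried out at room temperature; Signal: fluorescence, ex 355 nm, em 460 nm; Measure: % inhibition of thrombin; Controls: enzyme without compound as high, wells lacking enzyme as low.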

Row | SMILES | inhibition
1 | CCOC(=O)CSC1=N/C(=C/c2ccc(-n3cncn3)cc2)C(=O)N1C(C)=O | 86.8% (active)
2 | COc1cc(NC(=O)c2ccc(CNc3c(N4CCCC4)c(=O)c3=O)cc2)cc(OC)c1OC | 3.4% (inactive)
3 | CC(=O)c1sc2nc(SCC(=O)N3CCCCC3)[nH]c(=O)c2c1C | -2.78% (inactive)
4 | COc1ccccc1NC(=O)c1cc(Cl)nnc1Cl | -8.6% (inactive)
5 | Cc1ccc(SCc2c(C(=O)N/N=C/C3CC=CCC3)nnn2-c2nonc2N)cc1 (configuration not stated) | -0.65% (inactive)
6 | CCOC(=O)CSc1ccccn1 | -0.12% (inactive)
7 | Cc1cccc(NC(=S)NC23CN4CN(CN(C4)C2)C3)c1 | 53.8% (active)
8 | COc1ccc(CC(=O)n2nc(-c3cccnc3)nc2N)cc1 | 89.7% (active)
9 | COC(=O)C(NS(=O)(=O)c1ccc(F)cc1)c1ccccc1 (configuration not stated) | 5.5% (inactive)
10 | Cc1ccc(CN2CCN(Cc3cn(C)nc3-c3ccccc3)CC2CCO)o1 (configuration not stated) | 0.78% (inactive)
11 | N#Cc1c(C(F)(F)F)cc(-c2cccs2)nc1N1CCCCC1 | -5.35% (inactive)
12 | CC(C)Oc1ccc(CCC(=O)NNC(=S)NCc2ccccc2)cc1 | 5.08% (inactive)
13 | Cc1c(-c2ccccc2)n[nH]c1C(=O)N=Nc1c(O)[nH]c2ccccc12 | -11.5% (inactive)
14 | O=C(CSc1ccc([N+](=O)[O-])cn1)Nc1ccc(N2CCOCC2)c(Cl)c1 | -6.75% (inactive)
15 | O=C1N(c2ccccc2)C(=Nc2ccccc2)SC12CC2 | -5.96% (inactive)
16 | Cc1ccc(OCCOCCOc2ccc(Br)cc2/C=N\NC(=O)c2ccncc2)cc1 | -13.6% (inactive)
17 | O=C(CSc1nc2ccccc2s1)Nc1ccc(C(=O)O)cc1 | -1.16% (inactive)
18 | CC(=O)NCCC(=O)Nc1nc(C)c(Cc2ccc3c(c2)OCO3)s1 | -4.26% (inactive)
19 | O=C(Nc1ccccc1)Nc1nnc(COc2ccccc2F)s1 | -0.32% (inactive)
20 | CCCCNC(=O)CSc1nc2ccc(NC(=O)CSc3nnc(N)s3)cc2s1 | -6.44% (inactive)
21 | CC(=O)NNC(=O)c1csc(Cc2c(Cl)sc3ccc(Cl)cc23)n1 | -1.7% (inactive)
22 | COC(=O)c1onc(-c2c(OC)cc(OC)cc2OC)c1C(=O)OC | 1.99% (inactive)
23 | O=C(NC(=S)Nc1cc(C(F)(F)F)ccc1N1CCOCC1)c1ccc(-c2cccc(Cl)c2)o1 | -10.3% (inactive)
24 | CCCN1C(=O)C(Cc2nc3ccccc3c(=O)n2-c2ccccc2)c2cc(C)ccc21 (configuration not stated) | -0.44% (inactive)
25 | O=C(Nc1ccc(F)cc1)c1cc2c(s1)CCCC2 | -1.36% (inactive)

Row | SMILES | inhibition
26 | COC(=O)c1nc(NC(=O)c2ccc(F)cc2)n[nH]1 | 94.8% (active)
27 | Nc1ccccc1Sc1cc(Cl)nnc1Cl | 14.4% (inactive)
28 | COC(=O)c1cc2c(N)c(C(=O)c3ccc(Cl)cc3)sc2nc1C(OC)OC | 3.67% (inactive)
29 | COc1ccc(NC(=O)C2=C(C)NC(=O)NC2c2ccccc2[N+](=O)[O-])cc1 (configuration not stated) | -0.08% (inactive)
30 | O=C(c1ccccc1Cl)N(Cc1ccccc1F)N1C(=O)CCCC1=O | -0.77% (inactive)
31 | O=C(CSc1nc2c(cnn2-c2ccc(F)cc2)c(=O)[nH]1)N1CCCCCC1 | 40.9% (active)
32 | Cc1cc(C)cc(N(CC(=O)Nc2c(C)n(C)n(-c3ccccc3)c2=O)S(C)(=O)=O)c1 | 4.95% (inactive)
33 | OC1CSc2nc3ccccc3n2C1 (configuration not stated) | 0.85% (inactive)
34 | Cc1nnc(SCC(=O)N2CCc3ccccc3C2)s1 | 7.65% (inactive)
35 | Cn1sc(NC(=O)c2ccccc2)nc1=O | 3.97% (inactive)
36 | Cc1cc(CO)nn1-c1ccc([N+](=O)[O-])cc1 | -4.29% (inactive)
37 | CCN1CC(CN(C)Cc2nc(-c3ccc(Cl)cc3)no2)CC1=O (configuration not stated) | -8.96% (inactive)
38 | Cc1ccc(C(=O)Nc2sc(Cc3ccc4c(c3)OCO4)c(C)c2C(N)=O)cc1 | 2.74% (inactive)
39 | Cc1ccc(S(=O)(=O)/N=C(/NC(=S)Nc2c(C)n(C)n(-c3ccccc3)c2=O)c2ccccc2)cc1 | 3.47% (inactive)
40 | C=CCN(C(=O)Nc1ccc2c(c1)nc(C)n2C)c1ccccc1 | 43.6% (active)
41 | C/C(=N\NC(=O)CSc1nc2ccccc2c(=O)n1-c1ccccc1C)c1cccs1 | 0.36% (inactive)
42 | O=C(c1ccc(N2CCOCC2)c([N+](=O)[O-])c1)N1CCN(S(=O)(=O)c2cccs2)CC1 | -1.14% (inactive)
43 | O=C(Nn1cnc2ccccc2c1=O)c1ccc([N+](=O)[O-])cc1Cl | 6.94% (inactive)
44 | Cc1ccc(N(C(=O)Cc2cccs2)C(C(=O)NCC2CCCO2)c2ccncc2)cc1 (configuration not stated) | 0.6% (inactive)
45 | CCN1CCN(CC(=O)c2cc(OC)c(OC)c(OC)c2)CC1 | 45.6% (active)
46 | Cc1ccc(S(=O)(=O)CC(=O)Nc2c(C)n(C)n(-c3ccccc3)c2=O)cc1 | 46.1% (active)
47 | Cc1nc(N2CCCC2C(=O)O)c2oc3ccccc3c2n1 (configuration not stated) | 2.84% (inactive)
48 | Cc1nc2cc(NC(=O)Nc3cccc(F)c3)ccc2n1C | 13.7% (inactive)
49 | Cc1c(C(=O)O)nnn1-c1nonc1N | 2.29% (inactive)
50 | CC1CN(CCOc2ccccc2[N+](=O)[O-])CC(C)O1 (configuration not stated) | 1.06% (inactive)

Row | SMILES | inhibition
51 | CN(C(=O)c1c(Cl)cnn1C)C12CC3CC(CC(C3)C1)C2 | -15.4% (inactive)
52 | CCOC(=O)C1(CCOC)CCN(Cc2ccc(C(=O)OC)cc2)CC1 | -3.33% (inactive)
53 | CC/C=C/C(=O)N1CC2(CC(c3cccc(NC(=O)CC)c3)=NO2)C[C@H]1C(N)=O (some centres not stated) | -2.66% (inactive)
54 | COC(=O)c1nc(NC(=O)c2ccc(C(C)(C)C)cc2)n[nH]1 | 58.9% (active)
55 | O=C(c1[nH]ncc1-c1ccc(Cl)cc1)C1CO1 (configuration not stated) | -4.22% (inactive)
56 | CCS(=O)(=O)N1Cc2ccccc2CC1C(=O)Nc1nc2ccc(F)cc2s1 (configuration not stated) | -4.77% (inactive)
57 | CCN(CC)C(=O)CC1(c2ccccc2OC)CCOC(C(C)C)C1 (configuration not stated) | -1.89% (inactive)
58 | O=C(Nc1ccccc1F)c1ccc(Cn2cc(Br)cn2)cc1 | 0.95% (inactive)
59 | CCSc1nc(C)nc2c1oc1ccccc12 | 4.11% (inactive)
60 | CCN1CCN(C(=O)/C=C\C(=O)O)CC1 | -0.06% (inactive)
61 | COc1ccc(CNC(=O)CN(Cc2ccc(Cl)cc2)S(C)(=O)=O)cc1 | -2.34% (inactive)
62 | Cc1cc(C)cc(C(=O)NC2C(=O)N3C(C(=O)O)=C(CSc4nnc(C)s4)CSC23)c1 (configuration not stated) | -12% (inactive)
63 | Cc1ccc(C)c(NC(=O)C2CCCN2C(=O)OC(C)(C)C)c1 (configuration not stated) | 1.35% (inactive)
64 | NS(=O)(=O)c1ccc(CCNC(=O)CCCn2c(SCC(=O)N3CCCC3)nc3ccsc3c2=O)cc1 | -6.72% (inactive)
65 | Cc1nnc(N/N=C/c2cccs2)[nH]c1=O | -0.86% (inactive)
66 | O=C(CSc1nnnn1-c1ccc(O)cc1)c1ccc(F)cc1 | -1.4% (inactive)
67 | Cc1ccc(NC(=O)c2ccn(C(=O)Nc3ccccc3)n2)c(C)c1 | 1.51% (inactive)
68 | CCOC(=O)c1nnn2c3ccccc3c(=O)n(C)c12 | -5.13% (inactive)
69 | Nc1nc(NCCCN2CCOCC2)nc(Nc2ccccc2)c1[N+](=O)[O-] | -6.41% (inactive)
70 | CCCC(O)(CCC)C(=O)NN(C(=O)CCl)c1cccc(C)c1 | -0.4% (inactive)
71 | O=C(NNC(=S)Nc1ccc(F)cc1)[C@H]1C[C@@H]1c1ccccc1 | -10.3% (inactive)
72 | O=S(=O)(c1cccc(C(F)(F)F)c1)N1CCN(c2cnccn2)CC1 | 2.6% (inactive)
73 | C/C(=N/NC(=O)c1ccc(NC(=O)c2ccc(F)cc2)cc1)c1ccccc1 | 3.8% (inactive)
74 | COCCNC(=O)Cn1cc(C(=O)c2cccs2)c2ccccc21 | 0.65% (inactive)
75 | Cc1cc(C)n2nc(C(=O)N3CCN(Cc4ccc5c(c4)OCO5)CC3)nc2n1 | -9.34% (inactive)

Row | SMILES | inhibition
76 | COC(=O)c1nc(NC(=O)c2ccccc2)n[nH]1 | 98.4% (active)
77 | COC(=O)c1ccc(-c2noc(CN(Cc3ccccn3)CC3CCCO3)n2)cc1 (configuration not stated) | 21.1% (inactive)
78 | CCc1nnc(NC(=O)CCN(c2ccc(C)cc2)S(=O)(=O)c2ccccc2)s1 | 47.5% (active)
79 | O=C(CSc1cccc[n+]1[O-])c1ccc(Cl)cc1 | -1.76% (inactive)
80 | Cc1ccc(NC(=S)NCCN2CCOCC2)cc1 | -1.01% (inactive)
81 | c1ccc(CN=C2Nc3ccccc3CS2)nc1 | -2.61% (inactive)
82 | COc1ccc(-c2nn(C)c(=O)c3ccccc23)cc1NC(=O)COc1ccccc1 | 3.07% (inactive)
83 | COc1ccccc1C(=O)n1nc(-c2ccccc2)nc1N | 19.2% (inactive)
84 | COC(=O)c1cccc(NC(=O)CN2CCC(NC(=O)c3cc(OC)c(OC)c(OC)c3)CC2)c1 | -1.04% (inactive)
85 | Cc1ccc(NNC(=O)c2cccs2)cc1Cl | 0.15% (inactive)
86 | CC1COc2ccccc2N1S(=O)(=O)c1ccccc1 (configuration not stated) | 4.45% (inactive)
87 | Cc1nnc(SCC(=O)N2CCOCC2)[nH]c1=O | -2.64% (inactive)
88 | CCCN(CCC)S(=O)(=O)c1ccc(C(=O)NNC(=O)c2cc(OC)c(OC)c(OC)c2)cc1 | 2.82% (inactive)
89 | COc1ccc(Cl)cc1CSc1ncn[nH]1 | -8.18% (inactive)
90 | Cc1nc(Cl)c2oc3ccccc3c2n1 | 104% (active)
91 | CSCC[C@H](NC(=O)NC1CCCC1)C(=O)O | -3.12% (inactive)
92 | CCc1ccccc1NC(=O)CN(C)S(=O)(=O)c1ccc2c(c1)c(=O)n(C)c(=O)n2C | -7.84% (inactive)
93 | Cc1nc(SCC(=O)N2CC(=O)Nc3ccccc32)c2c(C)c(C)sc2n1 | -0.55% (inactive)
94 | CC1(C)Cc2cccc(OCC(=O)N3CCN(c4ccc([N+](=O)[O-])cc4)CC3)c2O1 | -1.43% (inactive)
95 | CCOC(=O)c1c(NC(=O)C(C)Sc2c[nH]c3ccccc23)sc2c1CCC2 (configuration not stated) | 1.33% (inactive)
96 | CN(C)c1cc(-c2ccc(F)cc2)oc(=O)c1Cl | -0.75% (inactive)
97 | CCn1c(-c2cccnc2Cl)nc2cc(C)c(C)cc21 | 0.78% (inactive)

Reference: PubChem BioAssay AID1046 (PCMD, 2008)
